# Source: ChEMBL document CHEMBL3351736, “A promising camptothecin derivative: Semisynthesis, antitumor activity and intestinal permeability” (Eur J Med Chem, 2014)
# Active and inactive are the calls of the source. The rule behind the calls is not given here.
# Assays:
# Caco-2 [1] = assay: Induction of apoptosis in human Caco2 cells assessed as necrotic cells at 0.5 uM after 24 hrs by Annexin V/propidium iodide staining-based flow cytometric analysis (reference value: 0.41 +/- 0.02%); format: functional
# A-375 [2] = assay: Induction of apoptosis in human A375 cells assessed as inhibition of DNA synthesis after 24 hrs by BrdU staining-based ELISA; format: functional, cell-based
# In short: (§1)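 Cells seeded at 25,000/well; compounds added 24 h after seeding at a range of concentrations and incubated 24 h. Cells fixed, then colorimetric BrdU-incorporation ELISA. Absorbance read at 370-492 nm over 3 intervals of 5 min. Mean of three separate experiments with triplicate samples.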
# Caco-2 [3] = assay: Induction of apoptosis in human Caco2 cells assessed as vital cells at 0.05 uM after 48 hrs by Annexin V/propidium iodide staining-based flow cytometric analysis (reference value: 96.67 +/- 1.02%); format: functional
# Caco-2 [4] = assay: Induction of apoptosis in human Caco2 cells assessed as late apoptotic cells at 0.05 uM after 24 hrs by Annexin V/propidium iodide staining-based flow cytometric analysis (reference value: 2.20 +/- 0.77%); format: functional
# Caco-2 [5] = assay: Induction of apoptosis in human Caco2 cells assessed as late apoptotic cells at 0.5 uM after 24 hrs by Annexin V/propidium iodide staining-based flow cytometric analysis (reference value: 2.20 +/- 0.77%); format: functional
# Caco-2 [6] = assay: Induction of apoptosis in human Caco2 cells assessed as late apoptotic cells at 0.5 uM after 48 hrs by Annexin V/propidium iodide staining-based flow cytometric analysis (reference value: 2.20 +/- 0.77%); format: functional
# [7] = Permeability from apical to basolateral side in human Caco2 cells at 10 to 50 uM after 15 to 90 mins by HPLC analysis; format: ADME, cell-based; conditions: caco-2, 50 µM
# In short: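 Caco-2 cells seeded at 400,000 per polycarbonate transwell insert (0.4 μm pore) and grown in DMEM for 19-22 days to confluence at 37°C, 5% CO2. TEER checked before and after each run. Compound in donor chamber, buffer in receiver. Run at 37°C with 50 rpm orbital shaking. Receiver sampled at 15, 30, 60 and 90 min with buffer replacement; donor sampled at start and end. HPLC quantitation; three independent experiments.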
# [8] = Effective permeability in Wistar rat small intestine at 50 uM measured after 5 mins in every 5 min interval up to 30 mins; format: ADME, tissue-based; conditions: not told, read-out: Peff
# In short: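 In situ intestinal perfusion in male Wistar rats fasted 2 h with water allowed. Anaesthesia with diazepam (1.67 mg/kg), ketamine (50 mg/kg) and atropine (1 mg/kg); animals kept at 37 °C. Perfusate sampled every 5 min from 5 to 30 min; absorption rate constant and Peff derived.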
# A-375 [9] = assay: Induction of apoptosis in human A375 cells assessed as p53 phosphorylation at Ser15 by Western blotting analysis; format: functional, cell-based
# In short: (§2)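 Cells treated 24 h. About 10^6 cells lysed on ice 15 min in Hepes pH 7.4/Triton X-100 buffer with phosphatase and protease inhibitors, then spun 13,000 × g. 30 µg protein run on 12% SDS-PAGE and blotted to nitrocellulose. Primary anti-phospho-p53 (Ser15) and anti-p53 at 1:1000 for 2 h at room temperature, then HRP secondary and ECL densitometry. Results referred to untreated control.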
# MDA-MB-231 [10] = assay: Induction of apoptosis in human MDA-MB-231 cells assessed as inhibition of DNA synthesis after 24 hrs by BrdU staining-based ELISA; format: functional, cell-based; in short: as §1
# Caco-2 [11] = assay: Induction of apoptosis in human Caco2 cells assessed as early apoptotic cells at 0.5 uM after 48 hrs by Annexin V/propidium iodide staining-based flow cytometric analysis (reference value: 0.72 +/- 0.03%); format: functional
# MDA-MB-231 [12] = assay: Induction of apoptosis in human MDA-MB-231 cells assessed as p53 phosphorylation at Ser15 by Western blotting analysis; format: functional, cell-based; in short: as §2
# Caco-2 [13] = assay: Induction of apoptosis in human Caco2 cells assessed as necrotic cells at 0.5 uM after 48 hrs by Annexin V/propidium iodide staining-based flow cytometric analysis (reference value: 0.41 +/- 0.02%); format: functional
# Caco-2 [14] = assay: Induction of apoptosis in human Caco2 cells assessed as late apoptotic cells at 0.05 uM after 48 hrs by Annexin V/propidium iodide staining-based flow cytometric analysis (reference value: 2.20 +/- 0.77%); format: functional
# [15] = Effective permeability from apical to basolateral side in human Caco2 cells at 50 uM after 15 to 90 mins by HPLC analysis; format: ADME, cell-based; conditions: Caco-2, read-out: Peff
# In short: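 Caco-2 monolayers grown 19-22 days on polycarbonate transwell inserts (4.2 cm², 0.4 µm pore) at 37 °C, 5% CO2; TEER checked before and after each run. Compound added to donor side at 37 °C, 50 rpm. Receiver sampled at 15, 30, 60 and 90 min; donor sampled at start and end. HPLC analysis. Sodium azide, when used, placed on both sides. Three independent experiments.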
# Caco-2 [16] = assay: Induction of apoptosis in human Caco2 cells assessed as early apoptotic cells at 0.05 uM after 24 hrs by Annexin V/propidium iodide staining-based flow cytometric analysis (reference value: 0.72 +/- 0.03%); format: functional
# Caco-2 [17] = assay: Induction of apoptosis in human Caco2 cells assessed as necrotic cells at 0.05 uM after 48 hrs by Annexin V/propidium iodide staining-based flow cytometric analysis (reference value: 0.41 +/- 0.02%); format: functional
# Caco-2 [18] = assay: Induction of apoptosis in human Caco2 cells assessed as early apoptotic cells at 0.5 uM after 24 hrs by Annexin V/propidium iodide staining-based flow cytometric analysis (reference value: 0.72 +/- 0.03%); format: functional
# Jurkat = assay: Cytotoxicity against human Jurkat cells after 24 hrs by MTT assay; format: functional, cell-based
# In short: (§3)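 Cells seeded at 25000 per well and held 24 h at 37 °C in 5% CO2. Medium was then renewed and compounds added at increasing concentrations (DMSO 0.1%, or water for topotecan) for 24 h. MTT solution (5 mg/mL) was added for 3 h at 37 °C, then absorbance read at 570 nm, corrected at 630 nm. IC50 in µM.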
# MDA-MB-231 [19] = assay: Induction of apoptosis in human MDA-MB-231 cells assessed as inhibition of DNA synthesis at 0.8 to 1.6 uM after 24 hrs by BrdU staining-based ELISA; format: functional, cell-based
# In short: (§4)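 BrdU colorimetric cell proliferation ELISA. Cells seeded at 25,000 per well, compounds added 24 h after seeding and incubated 24 h. Cells fixed and the immunoassay run per kit. Absorbance read at 370-492 nm over 3 intervals of 5 min; absorbance difference proportional to BrdU incorporation. Mean of three separate experiments in triplicate, compared with untreated control.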
# HeLa [20] = assay: Cytotoxicity against human HeLa cells after 24 hrs by MTT assay; format: functional, cell-based; in short: as §3
# A-375 [21] = assay: Cytotoxicity against human A375 cells after 24 hrs by MTT assay; format: functional, cell-based; conditions: A-375, 24 h; in short: as §3
# A-375 [22] = assay: Induction of apoptosis in human A375 cells assessed as inhibition of DNA synthesis at 0.8 to 1.6 uM after 24 hrs by BrdU staining-based ELISA; format: functional, cell-based; in short: as §4
# [23] = Cytotoxicity against human Caco2 cells after 24 hrs by MTT assay; format: functional, cell-based; conditions: Caco-2, 24 h
# HeLa [24] = assay: Induction of apoptosis in human HeLa cells assessed as inhibition of DNA synthesis after 24 hrs by BrdU staining-based ELISA; format: functional, cell-based; in short: as §1
structure (smiles),measurement,setting,value
CC[C@@]1(O)C(=O)OCc2c1cc1n(c2=O)Cc2cc3c(CN(C)C)c(O)ccc3nc2-1.Cl [TOPOTECAN HYDROCHLORIDE],Activity,Caco-2 [1],8.54%
same,inhibition,A-375 [2],Dose-dependent effect
same,Activity,Caco-2 [3],45.2%
same,Activity,Caco-2 [4],19.54%
same,Activity,Caco-2 [5],33.98%
same,Activity,Caco-2 [6],53.12%
same,permeability,[7],permeable
same,"Papp at 5 min, 50 µM",[8],55.8 ×10⁻⁶ cm/s
same,Activity,A-375 [9],Active
same,inhibition,MDA-MB-231 [10],Dose-dependent effect
same,Activity,Caco-2 [11],5.74%
same,Activity,MDA-MB-231 [12],Active
same,Activity,Caco-2 [13],2.88%
same,Activity,Caco-2 [14],48.06%
same,Papp A→B at 50 µM,[15],1.77 ×10⁻⁶ cm/s
same,Activity,Caco-2 [16],5.42%
same,Activity,Caco-2 [17],2.36%
same,Activity,Caco-2 [18],4.4%
same,IC50,Jurkat,127 nM
same,Activity,MDA-MB-231 [19],Active
same,IC50,HeLa [20],380 nM
same,IC50,A-375 [21],162 nM
same,Activity,A-375 [22],Active
same,IC50,[23],119 nM
same,inhibition,HeLa [24],Dose-dependent effect
